Series [1] concerns Mus musculus. The series can be described thus: Inhibition of Mouse active Arthus (MAA) reaction activity was determined for an ip dose of 150 mg/kg in mouse; 21-30%. The note with it: route intraperitoneal. Format: functional.
For series [2], the system named is Cavia porcellus. The series can be described thus: Tested in delayed hypersensitivity skin reaction (DHSR) after subcutaneous administration, activity reported as percent inhibition of erythema/induration of lesion; 5/2. The series is classed as functional. The essentials:
(§1)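 Male Hartley guinea pigs were sensitized with Mycobacterium tuberculosis in Freund's incomplete adjuvant, injected into each hind footpad and subcutaneously at the neck. After 3 weeks, 1.2 μg PPD was given intradermally. Compound in sesame oil was given sc, 3 animals per group, 30 min before and 5 h after PPD; screening dose 50 mg/kg.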

The test system of series [3] is Cavia porcellus. Kind of series: The compound was evaluated for the delayed hypersensitivity skin reaction (DHSR) activity after subcutaneous administration; 12/21.
Series [4] relates to Mus musculus. Kind of series: Mouse active Arthus (MAA) reaction activity was determined for an ip dose of 150 mg/kg in mouse; 31-40%. The note with it: route intraperitoneal. The series is classed as functional.
The test system of series [5] is Mus musculus. The series can be described thus: The compound was evaluated for the mouse active Arthus (MAA) reaction activity for peroral screening dose of 150 mg/kg in mouse. Format: functional. The conditions noted are these: route oral.
Series [6] has as its system Cavia porcellus. Kind of series: Tested in delayed hypersensitivity skin reaction (DHSR) after subcutaneous administration, activity reported as percent inhibition of erythema/induration of lesion; 19/23. Format: functional.
For series [7], the system named is Mus musculus. Kind of series: The compound was evaluated for the mouse active Arthus (MAA) reaction activity for an ip screening dose of 75 mg/kg in mouse. The conditions noted are these: route intraperitoneal. The series is classed as functional. The method, boiled down:
(§2)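 CD-1 mice were sensitized ip with a 1:1 Freund's complete adjuvant emulsion containing BSA in saline, 5 weeks before challenge. Compound was suspended in 1% Na CMC in pyrogen-free saline and given as one ip or oral dose 1 h before skin challenge with BSA. Screening doses were 150 mg/kg ip and 300 mg/kg po, with some at 75 or 50 mg/kg ip. Lesions were excised 3.5 h after challenge and weighed against controls.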

Series [8] has as its system Cavia porcellus. The series can be described thus: Tested in delayed hypersensitivity skin reaction (DHSR) after subcutaneous administration, activity reported as percent inhibition of erythema/induration of lesion; 4/22. The series is classed as functional. The essentials: as §1
Series [9] relates to Mus musculus. Kind of series: Mouse active Arthus (MAA) reaction was determined value for oral administration.
Series [10] in a line: Therapeutic ratio was determined for peroral administration. The note with it: po; read-out: TR.
Series [11] concerns Mus musculus. The series can be described thus: The compound was evaluated for the mouse active Arthus (MAA) reaction activity expressed as inhibitory dose after ip administration. The conditions noted are these: read-out: ID50 (the source's name). Format: functional. The method, boiled down:
as §2

Series [12] has as its system Cavia porcellus. Kind of series: Tested in delayed hypersensitivity skin reaction (DHSR) after subcutaneous administration, activity reported as percent inhibition of erythema/induration of lesion; 18/50. The series is classed as functional.
Series [13] has as its system Mus musculus. Kind of series: Inhibition of Mouse active Arthus (MAA) reaction activity was determined for peroral dose of 300 mg/kg in mouse; 21-30%. Format: functional. The conditions noted are these: route oral.
In series [14] the test system is Mus musculus. Kind of series: Mouse active Arthus (MAA) reaction activity was determined for an ip dose of 150 mg/kg in mouse. The note with it: route intraperitoneal. The series is classed as functional.
The nature of series [15]: Acute toxicity as LD50 value was determined in mice administered orally. The note with it: mouse, in vivo, po. The series is classed as organism-based.
Series [16] is described as follows: Acute toxicity as LD50 value was determined in mice administered intraperitoneally. The series is classed as organism-based. The conditions noted are these: mouse, in vivo, ip.
Series [17] deals with Mus musculus. Kind of series: The compound was evaluated for the mouse active Arthus (MAA) reaction activity expressed as inhibitory dose after oral administration. Format: functional. The note with it: read-out: ID50 (the source's name). The essentials:
as §2

Series [18] can be described thus: Therapeutic ratio was determined for intraperitoneal administration. The series is classed as ADME. The note with it: ip; read-out: TR.
For series [19], the species on record is Mus musculus. Kind of series: The compound was evaluated for the mouse active Arthus (MAA) reaction activity expressed as inhibitory dose. The series is classed as functional. The conditions noted are these: read-out: ID50 (the source's name). The essentials: as §2
The test system of series [20] is Cavia porcellus. The series can be described thus: Tested in delayed hypersensitivity skin reaction (DHSR) after subcutaneous administration, activity reported as percent inhibition of erythema/induration of lesion; 7/1. The series is classed as functional. The method, boiled down:
as §1

The test system of series [21] is Mus musculus. Kind of series: Inhibition of Mouse active Arthus (MAA) reaction activity was determined for peroral screening dose of 150 mg/kg in mouse; 21-30%. Format: functional. The note with it: route oral.
The test system of series [22] is Mus musculus. The series can be described thus: Inhibition of Mouse Active Arthus reaction following 150 mg/Kg i.p.; 41-60% inhibition. The series is classed as functional. The note with it: Mus musculus, ip.
Series [23] relates to Mus musculus. Kind of series: Inhibition of Mouse active Arthus (MAA) reaction activity was determined for peroral dose of 300 mg/kg in mouse; 31-40%. Format: functional. The conditions noted are these: route oral.
Series [24] deals with Cavia porcellus. Kind of series: The compound was evaluated for the delayed hypersensitivity skin reaction (DHSR) activity after subcutaneous administration; 11/27.
Series [25] relates to Cavia porcellus. Kind of series: Tested in delayed hypersensitivity skin reaction (DHSR) after subcutaneous administration, activity reported as percent inhibition of erythema/induration of lesion; 7/17. Format: functional. The essentials:
as §1

Series [26] deals with Cavia porcellus. Kind of series: The compound was evaluated for the delayed hypersensitivity skin reaction (DHSR) activity after subcutaneous administration; 1/0.
Series [27] deals with Cavia porcellus. The series can be described thus: The compound was evaluated for the delayed hypersensitivity skin reaction (DHSR) activity after subcutaneous administration; 8/1.

Results on 11 compounds are retold here after ChEMBL document CHEMBL1122142, “Synthesis and antiinflammatory activity of hexahydrothiopyrano[4,3-c]pyrazoles and related analogues” (J Med Chem, 1982).

Usually inhibition in vivo stands for the percentage by which the read-out fell short of the control. Low readings indicate a response near the control, high ones a response far below the control. For orientation: LD50 means the dose expected to kill half of the subjects tested.

Structures are written as SMILES.

The compound `CC(C)n1nc(-c2cccc(C(F)(F)F)c2)c2c1/C(=C/c1cccc(C(F)(F)F)c1)CS(=O)(=O)C2` displayed an inhibition in vivo at 150 mg/kg in series [1] of 21%. Further, in series [2], the Activity is on record as 5.
Regarding `CCCN1N=C2/C(=C/c3cccc(C(F)(F)F)c3)CSCC2C1c1cccc(C(F)(F)F)c1` (stereo not drawn), the Activity in series [3] is reported as 12. In series [4], testing at 150 mg/kg gave an inhibition in vivo of 31%.
In turn, `Cc1ccc(/C=C2\CS(=O)(=O)Cc3c(-c4ccc(C)cc4)nn(CC(F)(F)F)c32)cc1` came in with an inhibition in vivo at 150 mg/kg in series [5] below 20%. Moreover, the Activity in series [6] worked out at 19. In series [7], the inhibition in vivo at 75 mg/kg is above 60%.
The compound `CC(C)N1N=C2/C(=C/c3cccc(C(F)(F)F)c3)CS(=O)(=O)CC2C1c1cccc(C(F)(F)F)c1` (stereo not drawn) gave an Activity in [8] of 4. In addition, the inhibition in vivo at 150 mg/kg in [4] stood at 31%.
The compound `CC(C)Cc1ccc(C(C)C(=O)O)cc1` (stereo not drawn) [IBUPROFEN] registered an ID50 in [9] of 494 mg/kg. Also, the selectivity ratio in series [10] came to 3.4.
Turning to `COc1ccc(/C=C2\CS(=O)(=O)CC3C2=NN(CCCN2CCN(C)CC2)C3c2ccc(OC)cc2)cc1.O=C(O)/C=C\C(=O)O` (stereo not drawn), the results for the ED50 in series [11], in [17] and in series [19] were 30 mg/kg, 234 mg/kg and 30 mg/kg, respectively. In addition, the Activity in [12] is 18. For the same compound, testing at 300 mg/kg in [13] gave an inhibition in vivo of 21%. Also, the selectivity ratio in series [10] is above 5.1; in [18] it was 9.6. This compound also came in with an inhibition in vivo at 150 mg/kg in series [14] above 60%. In addition, the figures for the LD50 in series [15] and in series [16] were above 1200 mg/kg and 280 mg/kg, respectively.
As to `CCCN1N=C2/C(=C/c3ccc(C(C)(C)C)cc3)CS(=O)(=O)CC2C1c1ccc(C(C)(C)C)cc1` (stereo not drawn), the Activity in series [20] is 7. Also, at 150 mg/kg the inhibition in vivo in series [21] was 21%.
For the compound `CN1CCN(CCCN2N=C3/C(=C/c4ccc([S+](C)[O-])cc4)CSCC3C2c2ccc([S+](C)[O-])cc2)CC1.O=C(O)/C=C\C(=O)O` (stereo not drawn), in series [22], at 150 mg/kg the inhibition in vivo was 41%. Also, the inhibition in vivo at 300 mg/kg in series [23] worked out at 31%. In addition, the Activity in series [24] was 11. Also, in [19], the ED50 worked out at 190 mg/kg.
In series [1], `CCCN1N=C2/C(=C/c3ccccc3C)CS(=O)(=O)CC2C1c1ccccc1C` (stereo not drawn) gave an inhibition in vivo at 150 mg/kg of 21%. The same compound gave an Activity in series [25] of 7.
Take `CCCN1N=C2/C(=C/c3ccccc3)CSCC2C1c1ccccc1` (stereo not drawn): in series [1], the inhibition in vivo at 150 mg/kg is 21%. Besides, the Activity in series [26] is on record as 1.
Take `C#CCN1N=C2/C(=C/c3cccc(C(F)(F)F)c3)CS(=O)(=O)CC2C1c1cccc(C(F)(F)F)c1` (stereo not drawn): the Activity in [27] came to 8. This compound also came in with an inhibition in vivo at 150 mg/kg in series [4] of 31%.
